Test results reported in ChEMBL document CHEMBL1128458, “Synthesis and anticonvulsant activity of enaminones. 3. Investigations on 4'-, 3'-, and 2'-substituted and polysubstituted anilino compounds, sodium channel binding studies, and toxicity evaluations” (J Med Chem, 1995).
Active and inactive are the calls of the source. The calls are words filed in the database; no cut-off is given here.

Legend:
Mus musculus [1] = test: Anticonvulsant activity was determined; 2 indicates at doses greater than 100 mg/kg in mice; format: functional
How it was run: (§1)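 Phase I screen in CF1 mice: compound suspended in 0.5% aqueous methylcellulose, given ip at 30, 100 and 300 mg/kg; MES, scMet and rotorod toxicity read at 30 min and 4 h. Class 1 = activity at 100 mg/kg or less; 2 = activity above 100 mg/kg; 3 = none up to 300 mg/kg.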

Mus musculus [2] = test: Anticonvulsant activity; 3 indicates no activity at doses up to and including 300 mg/kg in mice.; format: functional; how it was run: as §1
Rattus norvegicus [3] = test: Anticonvulsant activity was determined; 3 indicates no activity at doses up to and including 300 mg/kg in rat; format: functional
Mus musculus [4] = test: Anticonvulsant activity was determined in mice; 1 indicates 100 mg/kg or less; format: functional; how it was run: as §1
Mus musculus [5] = species on record: Mus musculus; test: Effective dose for anticonvulsant activity determined in mice using MES test procedure. (Phase II); format: functional
Mus musculus [6] = test: Effective dose for anticonvulsant activity determined in mice using subcutaneous Met test procedure. (Phase II); Potentiates; format: functional, organism-based
Rattus norvegicus [7] = species on record: Rattus norvegicus; test: Effective dose for anticonvulsant activity determined in rats using MES test procedure. (Phase VIA); format: functional
How it was run: (§2)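 Phase VIA oral dosing in male Sprague–Dawley rats; MES and scMet ED50 and TD50 in mg/kg, each read at the time of peak effect; range in parentheses.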

Rattus norvegicus [8] = test: Effective dose for anticonvulsant activity determined in rats using subcutaneous Met test procedure. (Phase VIA); No protection; format: functional, organism-based
Rattus norvegicus [9] = test: Anticonvulsant activity determined in rats at an oral dose of 50 mg/kg of phase VIA trials; active; format: functional
Mus musculus [10] = test: Effective dose for anticonvulsant activity determined in mice using subcutaneous Met test procedure. (Phase II); format: functional; settings: sc
Rattus norvegicus [11] = test: Effective dose for anticonvulsant activity determined in rats using subcutaneous Met test procedure. (Phase VIA); format: functional; settings: sc; how it was run: as §2
[12] = Toxic dose determined in mice using MES test procedure. (Phase II); format: toxicity; settings: mouse, in vivo
[13] = Toxic dose determined in rats using MES test procedure. (Phase VIA); format: toxicity; settings: rat, in vivo; how it was run: as §2
[14] = molecular target: Sodium channel alpha subunits; brain (Types I, II, III) (Rattus norvegicus, UniProt P04775+P04774+P08104); test: Inhibition of [3H]BTX-B binding to neurotoxin site 2 of sodium channel of rat cerebral cortex synaptoneurosomes; format: tissue-based
How it was run: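 Synaptoneurosomes from rat cerebral cortex were incubated with [3H]BTX-B (2.0 nM final) in HEPES, pH 7.4 at 25 °C, with 130 mM choline chloride, at 37 °C for 45 min. Reactions were stopped by rapid vacuum filtration onto glass fibre filters, and bound radioactivity was compared with control. IC50 was read from log concentration (10–800 µM) versus percent specific binding.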

Rattus norvegicus [15] = test: Anticonvulsant activity was determined; 2 indicates at doses greater than 100 mg/kg in rat; format: functional
Mus musculus [16] = test: Effective dose for anticonvulsant activity determined in mice using subcutaneous Met test procedure. (Phase II); No protection; format: functional, organism-based
Rattus norvegicus [17] = test: Change in kidney weight on day 2 in male rats after ip administration of 100 mg/kg; expressed as kidney weight (g/100 g of body weight); format: functional; settings: route intraperitoneal
How it was run: (§3)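 Male Fischer 344 rats (200-245 g), four per group, housed singly in metabolism cages; day 0 control values taken, then a single ip dose of 100 mg/kg or vehicle (25% DMSO in corn oil). Pair-fed controls. Urine volume measured at 24 h intervals. At 48 h, under ether, blood drawn from the dorsal aorta; plasma assayed for ALT/GPT and BUN; kidney and liver weighed. Means ± SE.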

Rattus norvegicus [18] = test: Change in liver weight determined in male rats on day 2 after ip administration of 100 mg/kg; expressed as liver weight (g/100 g of body weight); format: functional; settings: route intraperitoneal; how it was run: as §3
Rattus norvegicus [19] = test: Change in the blood urea nitrogen concentration on day 0 determined in male rats after ip administration of 100 mg/kg; Expressed as blood urea nitrogen concentration (mg %); format: functional; settings: route intraperitoneal; how it was run: as §3
Rattus norvegicus [20] = test: Change in the blood urea nitrogen concentration on day 2 determined in male rats after ip administration of 100 mg/kg; Expressed as blood urea nitrogen concentration (mg %); format: functional; settings: route intraperitoneal; how it was run: as §3
Rattus norvegicus [21] = test: ALT/GPT activity in male rats on day 2 after ip administration of 100 mg/kg.; format: functional; settings: route intraperitoneal; how it was run: as §3
Rattus norvegicus [22] = test: Urine volume collected for biochemical tests after an ip dose of 100 mg/kg at 0 day in male rats.; format: functional; settings: route intraperitoneal; how it was run: as §3
Rattus norvegicus [23] = test: Urine volume collected for biochemical tests after an ip dose of 100 mg/kg at day 1 in male rats.; format: functional; settings: route intraperitoneal; how it was run: as §3
Rattus norvegicus [24] = test: Urine volume collected for biochemical tests after an ip dose of 100 mg/kg at day 2 in male rats.; format: functional; settings: route intraperitoneal; how it was run: as §3
Rattus norvegicus [25] = test: Anticonvulsant activity was determined in rat; 1 indicates 100 mg/kg or less; format: functional
Rattus norvegicus [26] = species on record: Rattus norvegicus; test: Effective dose for anticonvulsant activity determined in rats using MES test procedure. (Phase VIA, parentheses value indicate 95% confidence limits); format: functional; how it was run: as §2
[27] = Toxic dose determined in rats using MES test procedure. (Phase VIA, parentheses value indicate 95% confidence limits); format: toxicity, organism-based; settings: rat, in vivo; how it was run: as §2
Rattus norvegicus [28] = species on record: Rattus norvegicus; test: Protective index measured as the […].; format: functional

## COC(=O)[C@@H]1C(=O)C=C(Nc2ccccc2C#N)C[C@H]1C
Mus musculus [1]
  Anticonvulsant activity: 2

## COC(=O)[C@@H]1C(=O)C=C(NC2CCCCC2)C[C@H]1C
Mus musculus [2]
  Anticonvulsant activity: 3
Rattus norvegicus [3]
  Anticonvulsant activity: 3

## COC(=O)[C@@H]1C(=O)C=C(Nc2ccc(Cl)cc2Cl)C[C@H]1C
Mus musculus [4]
  Anticonvulsant activity: 1

## COC(=O)[C@@H]1C(=O)C=C(Nc2ccccc2F)C[C@H]1C
Mus musculus [1]
  Anticonvulsant activity: 2

## NC(=O)N1c2ccccc2C=Cc2ccccc21 [CARBAMAZEPINE]
Mus musculus [5]
  ED50: 8.8 mg/kg
Mus musculus [6]
  ED50: Convulsant
Rattus norvegicus [7]
  ED50: 8.5 mg/kg
Rattus norvegicus [8]
  ED50: inactive

## CCOC(=O)[C@@H]1C(=O)C=C(Nc2ccccc2N)C[C@H]1C
Mus musculus [2]
  Anticonvulsant activity: 3

## COC(=O)[C@@H]1C(=O)C=C(Nc2ccccc2Br)C[C@H]1C
Mus musculus [2]
  Anticonvulsant activity: 3

## COC(=O)[C@@H]1C(=O)C=C(Nc2ccc(Cl)cn2)C[C@H]1C
Mus musculus [4]
  Anticonvulsant activity: 1
Rattus norvegicus [9]
  Anticonvulsant activity: 1

## COC(=O)[C@@H]1C(=O)C=C(Nc2ccc(OC(F)(F)F)cc2)C[C@H]1C
Mus musculus [5]
  ED50: 22.4 mg/kg
Mus musculus [10]
  ED50: 114 mg/kg
Rattus norvegicus [7]
  ED50: 9.3 mg/kg
Rattus norvegicus [11]
  ED50: > 79 mg/kg
[12]
  TD50: 122 mg/kg
[13]
  TD50: > 158 mg/kg
[14]
  IC50: 170 µM

## CCOC(=O)[C@@H]1C(=O)C=C(Nc2c(Cl)cccc2Cl)C[C@H]1C
Mus musculus [2]
  Anticonvulsant activity: 3

## CCOC(=O)[C@@H]1C(=O)C=C(Nc2ccccc2Cl)C[C@H]1C
Mus musculus [2]
  Anticonvulsant activity: 3

## COC(=O)[C@@H]1C(=O)C=C(NNc2ccccc2)C[C@H]1C
Mus musculus [1]
  Anticonvulsant activity: 2
Rattus norvegicus [15]
  Anticonvulsant activity: 2

## CCOC(=O)[C@@H]1C(=O)C=C(Nc2ccc(Cl)c(Cl)c2)C[C@H]1C
Mus musculus [1]
  Anticonvulsant activity: 2

## COC(=O)[C@@H]1C(=O)C=C(Nc2ccc(Cl)c(Cl)c2)C[C@H]1C
Mus musculus [4]
  Anticonvulsant activity: 1

## O=C1NC(=O)C(c2ccccc2)(c2ccccc2)N1
Mus musculus [16]
  ED50: inactive
Rattus norvegicus [8]
  ED50: inactive

## COC(=O)[C@@H]1C(=O)C=C(Nc2ccccc2C)C[C@H]1C
Mus musculus [2]
  Anticonvulsant activity: 3

## COC(=O)[C@@H]1C(=O)C=C(Nc2ccccc2I)C[C@H]1C
Mus musculus [4]
  Anticonvulsant activity: 1

## COC(=O)[C@@H]1C(=O)C=C(Nc2ccccc2C(F)(F)F)C[C@H]1C
Mus musculus [1]
  Anticonvulsant activity: 2

## CCc1ccccc1NC1=CC(=O)[C@@H](C(=O)OC)[C@H](C)C1
Mus musculus [4]
  Anticonvulsant activity: 1

## COC(=O)[C@@H]1C(=O)C=C(Nc2cc(OC)ccc2Cl)C[C@H]1C
Mus musculus [1]
  Anticonvulsant activity: 2

## COC(=O)[C@@H]1C(=O)C=C(Nc2cc(C)ccc2OC)C[C@H]1C
Mus musculus [1]
  Anticonvulsant activity: 2

## COC(=O)[C@@H]1C(=O)C=C(Nc2ccc(OC)c(Cl)c2)C[C@H]1C
Mus musculus [2]
  Anticonvulsant activity: 3

## COC(=O)[C@@H]1C(=O)C=C(Nc2ccccc2[N+](=O)[O-])C[C@H]1C
Mus musculus [1]
  Anticonvulsant activity: 2

## COC(=O)[C@@H]1C(=O)C=C(Nc2ccccc2O)C[C@H]1C
Mus musculus [2]
  Anticonvulsant activity: 3

## COC(=O)[C@@H]1C(=O)C=C(Nc2ccc(Cl)c(Cl)c2Cl)C[C@H]1C
Mus musculus [2]
  Anticonvulsant activity: 3

## CCC1(c2ccccc2)C(=O)NC(=O)NC1=O [PHENOBARBITAL]
[14]
  IC50: 2.5 µM

## CCOC(=O)[C@@H]1C(=O)C=C(Nc2cc(Cl)c(Cl)cc2Cl)C[C@H]1C
Mus musculus [2]
  Anticonvulsant activity: 3

## CCOC(=O)[C@@H]1C(=O)C=C(Nc2cc(Cl)c(Cl)c(Cl)c2)C[C@H]1C
Mus musculus [1]
  Anticonvulsant activity: 2

## COC(=O)[C@@H]1C(=O)C=C(Nc2ccc(Cl)cc2)C[C@H]1C
Mus musculus [10]
  ED50: > 254 mg/kg
Rattus norvegicus [17]
  Activity: 0.35
Rattus norvegicus [18]
  Activity: 4.16
Rattus norvegicus [19]
  Activity: 14%
Rattus norvegicus [20]
  Activity: 14%
Rattus norvegicus [21]
  ALT/GPT: 25 U/L
Rattus norvegicus [7]
  ED50: 5.8 mg/kg
Rattus norvegicus [11]
  ED50: > 190 mg/kg
Rattus norvegicus [22]
  Urine volume: 13.8 mL
Rattus norvegicus [23]
  Urine volume: 9.6 mL
[12]
  TD50: 255 mg/kg
[13]
  TD50: > 380 mg/kg
[14]
  IC50: 489 µM
Rattus norvegicus [24]
  Urine volume: 10.2 mL

## CCOC(=O)[C@@H]1C(=O)C=C(Nc2ccc(Cl)c(Cl)c2Cl)C[C@H]1C
Mus musculus [1]
  Anticonvulsant activity: 2

## CCOC(=O)[C@@H]1C(=O)C=C(Nc2cc(Cl)ccc2Cl)C[C@H]1C
Mus musculus [2]
  Anticonvulsant activity: 3

## COC(=O)[C@@H]1C(=O)C=C(Nc2ccccc2S(N)(=O)=O)C[C@H]1C
Mus musculus [2]
  Anticonvulsant activity: 3

## COC(=O)[C@@H]1C(=O)C=C(Nc2c(Cl)cccc2Cl)C[C@H]1C
Mus musculus [2]
  Anticonvulsant activity: 3

## CCOC(=O)[C@@H]1C(=O)C=C(Nc2ccc(OC)c(Cl)c2)C[C@H]1C
Mus musculus [2]
  Anticonvulsant activity: 3

## CN1C(=O)CN=C(c2ccccc2)c2cc(Cl)ccc21 [DIAZEPAM]
[14]
  IC50: 152 µM

## CCOC(=O)[C@@H]1C(=O)C=C(NC2CCCCC2)C[C@H]1C
Mus musculus [4]
  Anticonvulsant activity: 1
Rattus norvegicus [25]
  Anticonvulsant activity: 1

## CCOC(=O)[C@@H]1C(=O)C=C(Nc2ccc(Cl)cn2)C[C@H]1C
Mus musculus [4]
  Anticonvulsant activity: 1
Rattus norvegicus [26]
  ED50: 12.1 mg/kg
[27]
  TD50: > 344 mg/kg
Rattus norvegicus [28]
  PI: 28.4
Rattus norvegicus [25]
  Anticonvulsant activity: 1

## COC(=O)[C@@H]1C(=O)C=C(Nc2ccccc2Cl)C[C@H]1C
Mus musculus [4]
  Anticonvulsant activity: 1

## CCOC(=O)[C@@H]1C(=O)C=C(Nc2ccc(Cl)cc2Cl)C[C@H]1C
Mus musculus [4]
  Anticonvulsant activity: 1

## CCOC(=O)[C@@H]1C(=O)C=C(NNc2ccccc2)C[C@H]1C
Mus musculus [2]
  Anticonvulsant activity: 3
Rattus norvegicus [3]
  Anticonvulsant activity: 3

## CCOC(=O)[C@@H]1C(=O)C=C(Nc2cc(C)ccc2OC)C[C@H]1C
Mus musculus [4]
  Anticonvulsant activity: 1

## COC(=O)[C@@H]1C(=O)C=C(Nc2cc(Cl)c(Cl)cc2Cl)C[C@H]1C
Mus musculus [4]
  Anticonvulsant activity: 1

## Nc1nnc(-c2cccc(Cl)c2Cl)c(N)n1 [LAMOTRIGINE]
Mus musculus [5]
  ED50: 2.6 mg/kg
[14]
  IC50: 114 µM

## COC(=O)[C@@H]1C(=O)C=C(Nc2ccccc2OC)C[C@H]1C
Mus musculus [2]
  Anticonvulsant activity: 3

## CCOC(=O)[C@@H]1C(=O)C=C(Nc2cc(Cl)cc(Cl)c2)C[C@H]1C
Mus musculus [2]
  Anticonvulsant activity: 3

## COC(=O)[C@@H]1C(=O)C=C(Nc2cc(Cl)cc(Cl)c2)C[C@H]1C
Mus musculus [2]
  Anticonvulsant activity: 3

## COC(=O)[C@@H]1C(=O)C=C(Nc2cc(Cl)ccc2Cl)C[C@H]1C
Mus musculus [4]
  Anticonvulsant activity: 1
